Bioassay records: PubChem BioAssay, several laboratories
Only a selection was taken, and hits are over-represented in it overall.
Lmaj promast: Leishmania major promastigote growth inhibition, primary screen. inhibition, % at 10 µM. actives 9% (n = 200,000). Leishmania major promastigotes, resazurin fluorescence viability. AID 1063, 2008;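 note: promastigotes grown with compound for 44 hours at 28 °C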
Diaph inh CS: diaphorase inhibitors and chemical oxidizers, primary screen, counter-screen for diaphorase-coupled primary assays, biochemical, uHTS, resorufin fluorescence. diaphorase resazurin-to-resorufin fluorescence, NADH, 16 min; bacterial (C. kluyveri) enzyme, not human. inhibition, % at 20 µM. actives 0.69% (n = 190,000). AID 1217, 2008;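 active = primary screen inhibition at 20 µM above a set limit, cut at about 50% in these data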;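 note: plate controls were DMSO with full reaction for no effect and wells lacking NADH for full effect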
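Test system: Clostridium kluyveri diaphorase enzyme / Quantity: diaphorase at 0.14 U/mL in enzyme working solution / Incubation: 16-min room-temperature incubation before reading / Benchmarks: NADH-free wells as positive control, DMSO-only neutral wells / Signal: resorufin fluorescence 544/590 nm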
G6PDH counter: L. mesenteroides G6PDH inhibitors, counter-screen for G6PDH-coupled screening assays, biochemical, Leuconostoc mesenteroides enzyme | Purified L. mesenteroides G6PDH, diaphorase/resazurin coupled fluorescence, 45 min | inhibition, % at 5 µM | AID 1020, 2008 | glucose-6-phosphate dehydrogenase [Leuconostoc mesenteroides] | actives 0.12% (n = 200,000)
PfGluPho inh: PfG6PD enzyme inhibitors, primary screen, biochemical, fluorescence intensity, uHTS; actives 0.78% (n = 350,000); glucose-6-phosphate dehydrogenase-6-phosphogluconolactonase (Plasmodium falciparum 3D7); PfGluPho enzyme, NADPH resazurin-diaphorase fluorescence; AID 504690, 2011; inhibition, % at 20 µM;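 active = inhibition reaching at least a set limit at 20 µM in the primary screen, cut at about 59% in these data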;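 note: 0% = DMSO wells with substrate and 100% = DMSO wells lacking glucose-6-phosphate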
Diaphorase act: compounds boosting diaphorase resazurin reduction – biochemical, uHTS, resorufin fluorescence, counter-screen for diaphorase-coupled primary assays, primary screen; Diaphorase/resazurin coupled assay, 16 min; hits give high values; 1 = vehicle wells, 0 = NADH-free wells; AID 1229, 2008; actives 0.005% (n = 190,000); activation factor at 20 µM;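 active = diaphorase activity raised at least twofold by the compound at 20 µM; inactive = activation factor below 2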
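Material: purified diaphorase enzyme from Clostridium kluyveri / Medium: HEPES pH 7.4 buffer with MgCl2 and Tween 20 / Schedule: enzyme reaction of 16 min at room temperature / Measured by: resorufin fluorescence, excitation 544 nm, emission 590 nm / Evaluation: rise in resorufin formation, marking diaphorase activation or chemical reduction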
Redox H2O2 prof: compounds producing H2O2 with reducing agent – biochemical, NIH compound library profiling, artefact control for MLSCN library redox annotation, primary screen; actives 0.03% (n = 200,000); DTT-dependent redox cycling H2O2, phenol red/HRP absorbance; 100% = 100 µM peroxide control, 0% = buffer; activation, % at 10 µM;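 active = activation of at least 50% relative to the plate's high and low controls in the primary single-dose screen; inactive = activation below 50%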;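 note: compound incubated with DTT at 0.8 mM final as the reducing agent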
Lmaj promast 1uM: Leishmania major promastigote growth inhibition, confirmation, 1 µM repeat of primary hits; shares compounds with Lmaj promast; L. major promastigote growth, resazurin fluorescence, 48 h; inhibition, % at 1 µM; actives 13% (n = 1,100);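 active = inhibition above about 50% in both repeat tests, limit read from the data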
An asterisk follows results filed as active; . = not tested or not shown. Cut-off read from the data, not from the text of the source, unless noted: active = inhibition above about 50%; inactive = the rest.

SMILES | Lmaj promast | Diaph inh CS | G6PDH counter | PfGluPho inh | Diaphorase act | Redox H2O2 prof | Lmaj promast 1uM
Cc1ccccc1Nc1cc2ccccc2c(=O)[nH]1 | 52.7* | 28.9 | -31.3 | 30.4 | 0.7 | 0.9 | -9.5
Cc1ccc(NC(=O)CN2CCCC2c2cccn2C)c(Br)c1 (stereo not given) | . | . | . | -7.0 | . | . | .
CC(C)c1onc(C(=O)N(C)C2CCCCC2)c1[N+](=O)[O-] | 1.0 | 8.4 | 4.7 | -2.9 | 0.9 | 1.1 | .
CCN(CC)c1ccc(NC(=O)CN2CCN(S(=O)(=O)c3cc(Cl)ccc3OC)CC2)cc1 | 54.2* | 10.8 | 1.0 | 17.9 | 0.9 | -0.3 | 65.7*
CCOC(=O)c1ccc2c(c1)nc(C1CCN(S(=O)(=O)c3cccs3)CC1)n2CC | 100.0* | 21.9 | -3.7 | 5.4 | 0.8 | 1.8 | 5.0
CCOC(=O)c1ccc(N2N=C(C)/C(=C/C=C/c3ccco3)C2=O)cc1 | 30.2 | -4.7 | 4.5 | -5.9 | 1 | 1.2 | .
O=C(CSc1nnc(-c2ccc(O)cc2)o1)Nc1ccccc1 | . | . | . | -0.5 | . | . | .
O=C1c2ccccc2C(O)(c2ccccc2)N1c1ccncc1 (stereo not given) | . | . | . | 9.4 | . | . | .
CCC1CCCCN1Cc1ccc(N)cc1 (stereo not given) | -3.8 | -19.6 | 7.5 | -1.5 | 1.2 | -0.4 | .
O=C(N/N=C\c1ccc(CN(Cc2ccc(Cl)cc2)S(=O)(=O)c2ccccc2)o1)C(=O)Nc1ccc(F)cc1 | 80.9* | 2.0 | 1.5 | -8.3 | 1 | 0.2 | 42.7
COc1ccc(C(=O)CCN2CCN(c3ccccc3F)CC2)cc1 | 79.1* | -14.0 | 0.3 | 10.7 | 1.1 | -1.4 | 1.2
CCCOc1ccc(CC(=O)NCCc2ccccc2)cc1OC | . | . | . | -24.6 | . | . | .
O=C(COc1ccccc1F)NC1CCN(Cc2ccccc2)CC1 | 90.7* | -2.6 | 3.8 | -1.6 | 1 | -0.1 | 71.6*
CC[n+]1ccc(/C=C2\Sc3ccccc3N2CCCS(=O)(=O)[O-])c2ccccc21 | 4.9 | 7.3 | 14.9 | -2.3 | 0.9 | 0.3 | .
Cn1ccnc1SCc1cn2cc(Br)ccc2n1 | 82.5* | 20.3 | 1.9 | -4.2 | 0.8 | -0.8 | -0.8
CCn1cc(CNC(=O)c2cc(-c3ccccc3OC)nc3ccccc23)c(C)n1 | -2.8 | 13.9 | 3.7 | -15.6 | 0.9 | -4.4 | .
O=C(COC(=O)c1cc(S(=O)(=O)NCc2ccccc2)ccc1O)c1cc2ccccc2o1 | . | . | . | -34.8 | . | . | .
Cc1ccc(OCCCCN2CCCCC2)cc1 | . | . | . | -12.5 | . | . | .
Cc1ccccc1S(=O)c1ccccc1C(=O)O (stereo not given) | . | . | . | 11.6 | . | . | .
CCCCOc1ccc(NC(=O)C(=O)NCCCn2ccnc2)cc1 | 17.5 | 3.5 | 11.3 | 20.0 | 1 | -0.1 | .
O=C(O)/C=C/C(=O)NC1CCS(=O)(=O)C1 (stereo not given) | 60.9* | -2.3 | 22.6 | 7.5 | 1 | 0.0 | -13.3
Cc1ccc(-c2nc(CSCC(=O)NCCN3CCN(Cc4ccccc4)CC3)c(C)o2)cc1 | 51.9* | 2.5 | 4.5 | 7.0 | 1 | 1.5 | -26.0
CCC(NC(=O)Nc1nnc(C(F)(F)F)s1)(C(F)(F)F)C(F)(F)F | 100.5* | 17.4 | 13.0 | 7.8 | 0.8 | -0.8 | -6.8
CC1=NCC(C)c2c1[nH]c1ccccc21 (stereo not given) | 83.8* | -4.5 | 2.4 | 7.0 | 1 | -3.7 | -10.4
CCOC(=O)C1CCCN(c2ccc(NC(=O)c3snc4c(=O)[nH]cnc34)cc2)C1 (stereo not given) | 76.3* | -5.8 | 0.7 | 17.5 | 1.1 | 0.7 | 14.4
SMILES | Lmaj promast | Diaph inh CS | G6PDH counter | PfGluPho inh | Diaphorase act | Redox H2O2 prof | Lmaj promast 1uM
Cc1ccc(C(=O)N2CCc3ccccc32)cc1C | . | . | . | -6.3 | . | . | .
OCCNC1=NCCN1 | -3.3 | 8.9 | -0.2 | -2.9 | 0.9 | 0.0 | .
Cc1oc2c(CN3CCCC3)c(O)ccc2c(=O)c1-c1ccc(Br)cc1 | 99.2* | 12.4 | -3.9 | 2.1 | 0.9 | 0.1 | -5.2
O=C(CCS(=O)(=O)c1ccc(F)cc1)Nc1nc(-c2ccccn2)cs1 | . | . | . | -1.3 | . | . | .
O=C(/C=C/c1ccc(Cl)cc1)N(Cc1ccccc1)C1CCS(=O)(=O)C1 (stereo not given) | 3.2 | 13.1 | 2.9 | 13.7 | 0.9 | 0.2 | .
Cc1ccc(NC2(c3nnnn3-c3c(C)cccc3C)CCCCC2)cc1 | 97.2* | 18.1 | 2.2 | 6.0 | 0.8 | -0.5 | -2.8
O=C(O)CC1CCC(=C(Cl)Cl)C1 (stereo not given) | 95.4* | 12.7 | 1.4 | 13.2 | 0.9 | -0.7 | -8.3
O=C(c1ccccc1)C(O)C(c1ccccc1)N1CCOCC1 (stereo not given) | . | . | . | 5.3 | . | . | .
Cc1ccc(SCC(=O)Nc2ccc(N3CCN(C)CC3)c(F)c2)cc1 | 100.1* | 22.6 | 2.2 | -3.1 | 0.8 | -3.6 | 2.0
Cc1nn(C)c(C)c1Nc1ccc(N2C(=O)C3CC=CCC3C2=O)cc1[N+](=O)[O-] (stereo not given) | 1.7 | 8.1 | 9.5 | 2.0 | 0.9 | 1.3 | .
Cc1cc(C(=O)CCl)c(C)n1Cc1ccco1 | 100.5* | 8.9 | 2.2 | 12.8 | 0.9 | -0.9 | 93.0*
CC(C)CC(=O)OC1C(N2CCOCC2)c2c(ccc(/C=C/C(=O)N3CCOCC3)c2O)OC1(C)C (stereo not given) | 90.0* | 12.1 | 7.7 | -1.8 | 0.9 | 0.0 | -15.6
CCNC(=O)CSc1nnc(-c2cc(-c3ccc(Cl)cc3)nc3ccccc23)o1 | -1.4 | 9.7 | -23.1 | 5.8 | 0.9 | 0.5 | .
Cc1ccc(C)c(N2CCN(c3ccncc3N)CC2)c1 | . | . | . | 10.0 | . | . | .
O=c1nc2n(c3ccccc13)Cc1ccccc1-2 | . | 10.0 | 3.6 | . | 0.9 | . | .
Cc1cc(C)cc(C(=O)N(NC(=O)Nc2ccc(Cl)cc2)C(C)(C)C)c1 | 97.5* | -9.1 | 2.9 | -11.8 | 1.1 | -3.2 | -10.6
O=[N+]([O-])c1ccc2c(c1)C(N1CCOCC1)/C(=C/COc1ccc3ccccc3c1Br)O2 (stereo not given) | 96.6* | 33.7 | -42.4 | 9.8 | 0.7 | -0.6 | -0.6
Cc1cc(C(c2nnnn2Cc2ccccc2)N2CCOCC2)c(C)n1-c1ccc2c(c1)OCO2 (stereo not given) | 60.7* | 25.3 | 10.6 | 50.8 | 0.7 | 0.6 | -5.9
COc1ccc(C(=S)N2CCCC2)cc1Br | . | . | . | -3.4 | . | . | .
O=C1CCSc2ccc(Cl)cc2N1Cc1ccc(Cl)cc1 | 20.5 | 15.9 | -3.5 | -22.1 | 0.8 | 1.2 | .
Cc1ccc2c(c1C)C(=O)C(=O)N2 | . | . | . | -9.6 | . | . | .
